The term ED50 denotes the dose that gives a 50% effect, or the effect in half of the subjects.

SMILES strings stand for the structures. Active and inactive are the calls of the source. The rule behind the calls is not given here.

From ChEMBL document CHEMBL1909525, “Synthesis and anticonvulsant activity of novel 2,6-diketopiperazine derivatives. Part 1: perhydropyrrole[1,2-a]pyrazines” (Eur J Med Chem, 2011) come the findings set out here.

For data set [1], the system named is Mus musculus. The data set is described as follows: Anticonvulsant activity in albino Carworth Farms No.1 mouse assessed as protection against subcutaneous metrazol-induced seizure at 30 mg/kg, ip after 0.5 hrs. In kind it is functional, organism-based. Also noted: dose 30 mg/kg. In short, it runs like this:
(§1)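 Mouse scMET test. Compound given i.p. (30, 100 or 300 mg/kg) in 0.5% methylcellulose. Pentylenetetrazole 85 mg/kg (CD97) given s.c. at 0.5 or 4 h, then mice observed for 30 min. Protection is absence of clonic spasms; scored as protected/tested.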

Data set [2] concerns Mus musculus. The data set is described as follows: Anticonvulsant activity in albino Carworth Farms No.1 mouse assessed as protection against electric-current for 3 secs-induced seizure at 100 mg/kg, ip after 0.25 hrs by 6Hz minimal clonic seizure test. The arrangement: dose 100 mg/kg. In kind it is functional, organism-based. The method, boiled down:
(§2)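 6 Hz psychomotor seizure test in mice. Compound given i.p. as a suspension in 0.5% methylcellulose. Corneal stimulation at 32 mA, 0.2-ms monopolar rectangular pulses at 6 Hz for 3 s, from a constant-current device. Tests run 0.25–4 h after dosing. A mouse counted as protected if it resumed normal exploratory behaviour within 10 s; scored as protected/tested.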

The subject of data set [3] is Rattus norvegicus. As to the kind of experiment: Toxicity in albino Sprague-Dawley rat pilocarpine-induced status epilepticus model assessed as change in body weight in protected rat at 130 mg/kg, ip measured after 24 hrs of time from first stage 3 seizures. It counts as organism-based. Also noted: dose 130 mg/kg, route intraperitoneal. The following applies: in vivo. In short, it runs like this: (§3)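 Male albino Sprague-Dawley rats (150–180 g) received compound i.p., then a pilocarpine challenge immediately (0 min) or 30 min after treatment. The outcome was protection or no protection from seizures, scored as number protected/number tested. Average body weight change (g) ± S.E.M. was reported separately for protected and non-protected rats.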

For data set [4], the system named is Mus musculus. The data set is described as follows: Anticonvulsant activity in albino Carworth Farms No.1 mouse assessed as protection against maximal electroshock-induced seizure at 30 mg/kg, ip after 0.5 hrs. In kind it is functional, organism-based. Also noted: dose 30 mg/kg. The method, boiled down:
(§4)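 Mouse MES test with compound given i.p. (30, 100 or 300 mg/kg) in 0.5% methylcellulose; tested at 0.5 and 4 h. Corneal stimulus of 50 mA at 60 Hz for 0.2 s, electrodes primed with 0.5% butacaine in 0.9% NaCl. Protection is abolition of hindlimb tonic extension; scored as protected/tested.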
For orientation: The maximal electroshock test induces tonic seizures with an electrical stimulus.

For data set [5], the system named is Mus musculus. As to the kind of experiment: Anticonvulsant activity in albino Carworth Farms No.1 mouse assessed as protection against subcutaneous metrazol-induced seizure at 100 mg/kg, ip after 0.5 hrs. The arrangement: dose 100 mg/kg. In kind it is functional, organism-based. The method, boiled down:
as §1

Data set [6] has as its system Mus musculus. The data set is described as follows: Anticonvulsant activity in albino Carworth Farms No.1 mouse assessed as protection against maximal electroshock-induced seizure at 300 mg/kg, ip after 4 hrs. It counts as functional, organism-based. The arrangement: dose 300 mg/kg. In short, it runs like this: as §4
The test system of data set [7] is Mus musculus. The data set is described as follows: Anticonvulsant activity in albino Carworth Farms No.1 mouse assessed as protection against maximal electroshock-induced seizure at 30 mg/kg, ip after 4 hrs. It counts as functional, organism-based. The arrangement: dose 30 mg/kg. In short, it runs like this:
as §4

Data set [8] relates to Mus musculus. As to the kind of experiment: Anticonvulsant activity in albino Carworth Farms No.1 mouse assessed as protection against subcutaneous metrazol-induced seizure at 300 mg/kg, ip after 0.5 hrs. It counts as functional, organism-based. Also noted: dose 300 mg/kg. In short, it runs like this: as §1
The subject of data set [9] is Mus musculus. The data set is described as follows: Anticonvulsant activity in ip dosed albino Carworth Farms No.1 mouse assessed as protection against electric-current for 3 secs-induced seizure after 0.25 hrs by 6Hz minimal clonic seizure test. It counts as functional. The following applies: albino Carworth Farms No.1, ip.
For data set [10], the system named is Mus musculus. The data set is described as follows: Anticonvulsant activity in ip dosed albino Carworth Farms No.1 mouse assessed as protection against maximal electroshock-induced seizure after 0.25 hrs. It counts as functional. The following applies: albino Carworth Farms No.1, ip. In short, it runs like this: (§5)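 Mouse quantification at the time of peak effect, compound given i.p. in 0.5% methylcellulose. Groups of at least eight mice received varied doses until at least two points fell between 100 and 0% response. ED50 (MES, scMET) and TD50 (rotorod) with 95% CI by probit analysis (Finney). PI = TD50/ED50 MES.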

Data set [11] relates to Rattus norvegicus. The data set is described as follows: Anticonvulsant activity in po dosed albino Sprague-Dawley rat assessed as protection against maximal electroshock-induced seizure after 0.25 hrs. It counts as functional. In short, it runs like this: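 Rats dosed orally, compound in 0.5% methylcellulose. MES at 150 mA, 60 Hz, 0.2 s; scMET with pentylenetetrazole 70 mg/kg s.c. plus 30 min observation; rotorod for toxicity.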

In data set [12] the test system is Rattus norvegicus. The data set is described as follows: Toxicity in albino Sprague-Dawley rat pilocarpine-induced status epilepticus model assessed as change in body weight in protected rat at 65 mg/kg, ip measured after 24 hrs of time from first stage 3 seizures. It counts as organism-based. Also noted: dose 65 mg/kg, route intraperitoneal. The following applies: in vivo. The method, boiled down: as §3

In data set [13] the test system is Mus musculus. The data set is described as follows: Anticonvulsant activity in albino Carworth Farms No.1 mouse assessed as protection against electric-current for 3 secs-induced seizure at 75 mg/kg, ip after 2 hrs by 6Hz minimal clonic seizure test. It counts as functional, organism-based. Also noted: dose 75 mg/kg. In short, it runs like this: as §2
Data set [14] concerns Mus musculus. As to the kind of experiment: Anticonvulsant activity in ip dosed albino Carworth Farms No.1 mouse assessed as protection against subcutaneous metrazol-induced seizure after 0.25 hrs. It counts as functional. The following applies: albino Carworth Farms No.1, 0.25 h. The method, boiled down:
as §5

The species entered for data set [15] is Rattus norvegicus. The data set is described as follows: Inhibition of voltage-gated sodium channel in Wistar rat cerebral prefrontal coronal slices assessed as decrease of 10 Hz current-induced current amplitude at 10 to 100 uM after 5 mins by whole cell voltage clamp method. In short, it runs like this: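 Na+ currents recorded by whole-cell voltage clamp in dispersed mPFC cells from coronal prefrontal slices of 3-week-old male Wistar rats. TEA-based bath, pH 7.4. Trains of 100 pulses at 10 Hz, each a step to -20 mV after a -100 mV prepulse. Amplitude decline over the train compared between control and 5 min compound application; n = 3.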

Data set [16] is filed under the species Mus musculus. As to the kind of experiment: Protective index, ratio of TD50 for albino Carworth Farms No.1 mouse to ED50 for albino Carworth Farms No.1 mouse by maximal electroshock-induced seizure test. It counts as functional. The method, boiled down: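 Mouse quantification at the time of peak effect, compound given i.p. in 0.5% methylcellulose. Groups of at least eight mice received varied doses until at least two points fell between 100 and 0% response. PI = TD50/ED50 MES.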

The test system of data set [17] is Mus musculus. The data set is described as follows: Anticonvulsant activity in ip dosed albino Carworth Farms No.1 mouse assessed as time needs to show peak effect for protection against maximal electroshock-induced seizure. In kind it is functional.
Data set [18] relates to Mus musculus. The data set is described as follows: Anticonvulsant activity in albino Carworth Farms No.1 mouse assessed as protection against electric-current for 3 secs-induced seizure at 75 mg/kg, ip after 4 hrs by 6Hz minimal clonic seizure test. It counts as functional, organism-based. The arrangement: dose 75 mg/kg. The method, boiled down: as §2
The species named for data set [19] is Rattus norvegicus. The data set is described as follows: Activation of voltage-gated sodium channel in Wistar rat cerebral prefrontal coronal slices assessed as increase of 0.1 Hz current-induced current amplitude at 100 uM after 5 mins by whole cell voltage clamp method. The method, boiled down: (§6)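 Whole-cell voltage clamp on mechanically dispersed mPFC cells from coronal prefrontal slices of 3-week-old male Wistar rats. Bath: TEA-OH 90, NaCl 30, HEPES 10, MgCl2 2, CaCl2 2, glucose 15 mM, pH 7.4. Na+ currents evoked at 0.1 Hz by a step to -20 mV (30 ms) after a -100 mV prepulse (1000 ms). Amplitude compared before and after 5 min compound application; n = 3.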

The species entered for data set [20] is Rattus norvegicus. As to the kind of experiment: Activation of voltage-gated sodium channel in Wistar rat cerebral prefrontal coronal slices assessed as increase of 0.1 Hz current-induced current amplitude at 10 uM after 5 mins by whole cell voltage clamp method. The method, boiled down:
as §6

For data set [21], the system named is Mus musculus. As to the kind of experiment: Anticonvulsant activity in albino Carworth Farms No.1 mouse assessed as protection against electric-current for 3 secs-induced seizure at 100 mg/kg, ip after 0.5 hrs by 6Hz minimal clonic seizure test. It counts as functional. The method, boiled down:
as §2

Data set [22] relates to Mus musculus. As to the kind of experiment: Anticonvulsant activity in albino Carworth Farms No.1 mouse assessed as protection against electric-current for 3 secs-induced seizure at 75 mg/kg, ip after 1 hr by 6Hz minimal clonic seizure test. It counts as functional, organism-based. Also noted: dose 75 mg/kg. The method, boiled down:
as §2

The test system of data set [23] is Mus musculus. The data set is described as follows: Anticonvulsant activity in albino Carworth Farms No.1 mouse assessed as protection against electric-current for 3 secs-induced seizure at 100 mg/kg, ip after 4 hrs by 6Hz minimal clonic seizure test. It counts as functional, organism-based. The arrangement: dose 100 mg/kg. The method, boiled down:
as §2

As to `O=C1NC(=O)[C@@H]2CCCN2[C@H]1c1ccccc1`, the outcome with Mus musculus [1], with Mus musculus [4], in the data set on Mus musculus [5], in the data set on Mus musculus [6], with Mus musculus [7] and with Mus musculus [8] was inactive. Also, the outcome in the data set on Mus musculus [13], in the data set on Mus musculus [18], in the data set with Mus musculus [21], in the data set with Mus musculus [22] and with Mus musculus [23] was inactive. Moreover, the outcome with Mus musculus [2] was Active. The Activity in the data set on Rattus norvegicus [3] was 12.5 g; in the data set on Rattus norvegicus [12], 4.4 g; in the data set listed under Rattus norvegicus [19], 8.4%; in the data set filed under Rattus norvegicus [20], 3%. Moreover, the ED50 worked out at 9.93 mg/kg in the data set on Mus musculus [9], 69.5 mg/kg in the data set with Mus musculus [10], 39.7 mg/kg with Rattus norvegicus [11] and 87.9 mg/kg with Mus musculus [14]. In addition, the inhibition entry in the data set filed under Rattus norvegicus [15] is “inactive”. Besides, in the data set filed under Mus musculus [16], the “Ratio TD50/ED50” value came out at 1.7. Moreover, the Time in the data set with Mus musculus [17] worked out at 0.25 h.
